One may read the Ki as a measure of affinity in units of concentration, obtained from inhibition or displacement. As usually defined, the IC50 is the concentration that gives 50% inhibition.

The target of assay [1] is T1, Mu-type opioid receptor (Rattus norvegicus, UniProt P33535). The assay can be described thus: Binding affinity towards Opioid receptor mu 1. The method in brief: (§1)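 Rat brain minus cerebellum, homogenised in 0.32 M sucrose and spun. The membrane pellet was preincubated 1 h at room temperature in Tris pH 7.5/NaCl to strip endogenous opioids. Filtration, scintillation counting.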

Assay [2] addresses T1, Mu-type opioid receptor. The assay can be described thus: Concentration required for inhibition of [3H]DAMGO binding to Opioid receptor mu 1 in rat brain membranes. It is filed as cell membranes. The procedure, abridged:
as §1

T1 sequence (P33535 whole entry): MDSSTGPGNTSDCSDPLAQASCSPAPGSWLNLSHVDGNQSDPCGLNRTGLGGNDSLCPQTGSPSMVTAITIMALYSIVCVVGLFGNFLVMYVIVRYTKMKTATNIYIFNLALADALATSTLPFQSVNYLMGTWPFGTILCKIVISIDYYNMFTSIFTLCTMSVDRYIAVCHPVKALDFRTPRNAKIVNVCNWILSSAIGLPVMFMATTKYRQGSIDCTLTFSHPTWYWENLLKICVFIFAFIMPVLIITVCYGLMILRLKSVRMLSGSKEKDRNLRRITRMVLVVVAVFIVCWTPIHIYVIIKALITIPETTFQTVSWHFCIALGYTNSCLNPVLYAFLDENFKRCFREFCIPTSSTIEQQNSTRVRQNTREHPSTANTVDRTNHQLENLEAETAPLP

The compound `NC(=O)[C@H](Cc1ccccc1)NC(=O)[C@H](Cc1c[nH]c2ccccc12)NC(=O)[C@@H]1CCCN1C(=O)CC(N)c1ccc(O)cc1` (stereo partly drawn) registered a Ki on Mu-type opioid receptor [1] of more than 1 µM.

`NC(=O)CC(NC(=O)[C@H](Cc1c[nH]c2ccccc12)NC(=O)[C@@H]1CCCN1C(=O)[C@@H](N)Cc1ccc(O)cc1)c1ccccc1` (stereo partly drawn) registered an IC50 on Mu-type opioid receptor [2] of 0.68 µM. The compound also yielded a Ki at Mu-type opioid receptor [1] of 0.908 µM. As for `NC(=O)[C@H](Cc1ccccc1)NC(=O)[C@H](Cc1c[nH]c2ccccc12)NC(=O)C[C@H]1CCCN1C(=O)[C@@H](N)Cc1ccc(O)cc1`, the IC50 at Mu-type opioid receptor [2] was 0.0018 µM. In addition, on Mu-type opioid receptor [1], the Ki is 0.00033 µM. In turn, `NC(=O)[C@H](Cc1ccccc1)NC(=O)CC(NC(=O)[C@@H]1CCCN1C(=O)C(N)Cc1ccc(O)cc1)c1c[nH]c2ccccc12` (single isomer, unassigned) showed a Ki at Mu-type opioid receptor [1] of more than 1 µM. On Mu-type opioid receptor [2], `NC(=O)[C@H](Cc1ccccc1)NC(=O)[C@H](Cc1c[nH]c2ccccc12)NC(=O)C[C@@H]1CCCN1C(=O)[C@@H](N)Cc1ccc(O)cc1` gave an IC50 of 0.072 µM. Moreover, the Ki on Mu-type opioid receptor [1] worked out at 0.0104 µM.

The values are drawn from ChEMBL document CHEMBL1133148 (Bioorg Med Chem Lett, 2000).
